In ChEMBL document CHEMBL1138386, “Discovery of potent and selective PKC-theta inhibitors” (Bioorg Med Chem Lett, 2007):

Tests used:
[1] = target: T1, Protein kinase C theta type (Homo sapiens, UniProt Q04759); assay: Inhibition of PKCtheta by FP assay
Procedure, shortened: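 Recombinant PKC-θ, […], in 20 mM Hepes pH 7.6 with 0.1 mM CaCl2, 10 mM MgCl2, 0.01% Chaps, TCEP, Na orthovanadate and protease inhibitor cocktail. Enzyme pre-incubated with compound dilutions for 10 min at rt. Phosphopeptide read by competition FP using fluorescein-labelled phosphopeptide tracer and anti-phosphoserine antibody in quench buffer.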

T-cell = assay: Inhibition of IL2 production in […]-stimulated human CD4+ T cells; type: functional, cell-based; details: in the assay text read “anti-CD3/anti-CD28” for “anti-CD3/anti-CD8”
Procedure, shortened: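 Human CD4+ T cells isolated from whole blood by positive selection. Cells activated through TCR and CD28 with anti-CD3 and anti-CD28 mAbs. 50,000 cells/well exposed to compound dilutions at 0.125% DMSO final, or DMSO alone, overnight at 37 °C. Supernatant IL-2 measured by ELISA after 1:10 dilution.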

Cytochrome P450 2C9 = Cytochrome P450 2C9 (Homo sapiens, UniProt P11712); assay: Inhibition of CYP2C9; type: ADME
Chain of Cytochrome P450 2C9 (P11712 whole entry): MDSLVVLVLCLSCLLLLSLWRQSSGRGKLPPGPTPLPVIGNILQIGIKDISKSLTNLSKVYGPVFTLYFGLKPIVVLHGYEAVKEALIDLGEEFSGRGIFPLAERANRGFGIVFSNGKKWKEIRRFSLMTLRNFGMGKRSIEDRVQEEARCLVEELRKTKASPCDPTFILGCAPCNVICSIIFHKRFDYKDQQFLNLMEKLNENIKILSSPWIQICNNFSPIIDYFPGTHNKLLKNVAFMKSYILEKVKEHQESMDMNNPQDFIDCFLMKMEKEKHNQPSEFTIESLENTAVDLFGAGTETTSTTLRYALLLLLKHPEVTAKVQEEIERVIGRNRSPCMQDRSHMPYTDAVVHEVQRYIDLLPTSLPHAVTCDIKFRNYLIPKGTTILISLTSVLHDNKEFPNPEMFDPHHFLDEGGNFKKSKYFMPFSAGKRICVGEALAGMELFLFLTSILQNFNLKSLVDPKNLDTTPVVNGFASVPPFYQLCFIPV

Cytochrome P450 2D6 = Cytochrome P450 2D6 (Homo sapiens, UniProt P10635); assay: Inhibition of CYP2D6; type: ADME
Chain of Cytochrome P450 2D6 (P10635 whole entry): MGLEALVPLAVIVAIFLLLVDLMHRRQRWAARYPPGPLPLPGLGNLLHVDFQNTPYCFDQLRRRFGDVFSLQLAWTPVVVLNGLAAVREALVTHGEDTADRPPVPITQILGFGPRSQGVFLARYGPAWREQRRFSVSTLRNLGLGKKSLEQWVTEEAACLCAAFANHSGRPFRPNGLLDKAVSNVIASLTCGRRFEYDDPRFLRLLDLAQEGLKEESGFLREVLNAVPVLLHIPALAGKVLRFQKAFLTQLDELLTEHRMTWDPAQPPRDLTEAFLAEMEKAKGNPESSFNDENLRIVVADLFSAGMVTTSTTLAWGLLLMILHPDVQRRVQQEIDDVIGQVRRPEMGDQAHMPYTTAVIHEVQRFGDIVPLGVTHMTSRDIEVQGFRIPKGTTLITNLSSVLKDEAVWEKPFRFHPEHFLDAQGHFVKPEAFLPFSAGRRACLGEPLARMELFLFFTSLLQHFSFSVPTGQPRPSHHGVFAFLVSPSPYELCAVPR

Cytochrome P450 3A4 [2] = target: T2, Cytochrome P450 3A4 (Homo sapiens, UniProt P08684); assay: Inhibition of CYP3A4 in presence of BFC substrate; type: ADME
T2 sequence (P08684 whole entry): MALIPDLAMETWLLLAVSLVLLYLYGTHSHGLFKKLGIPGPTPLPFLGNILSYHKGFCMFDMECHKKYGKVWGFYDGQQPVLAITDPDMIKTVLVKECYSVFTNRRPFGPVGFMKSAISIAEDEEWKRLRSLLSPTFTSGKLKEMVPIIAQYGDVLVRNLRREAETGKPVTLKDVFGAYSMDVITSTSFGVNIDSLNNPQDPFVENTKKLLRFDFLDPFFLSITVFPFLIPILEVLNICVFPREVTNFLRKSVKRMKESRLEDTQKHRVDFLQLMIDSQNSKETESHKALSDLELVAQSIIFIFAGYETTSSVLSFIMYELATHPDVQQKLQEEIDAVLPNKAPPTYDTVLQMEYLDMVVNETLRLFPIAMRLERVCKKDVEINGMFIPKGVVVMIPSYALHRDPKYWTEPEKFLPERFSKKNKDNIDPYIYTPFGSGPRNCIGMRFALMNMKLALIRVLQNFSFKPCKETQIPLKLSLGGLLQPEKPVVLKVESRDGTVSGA

[3] = Stability in human liver microsomes; type: ADME, Microsome
[4] = Permeability across Caco-2 cells from apical to basolateral side; type: ADME, cell-based; details: human, read-out: permeability
[5] = Permeability across Caco-2 cells from basolateral to apical side; type: ADME, cell-based; details: human, read-out: permeability
Cytochrome P450 3A4 [6] = target: T2, Cytochrome P450 3A4; assay: Inhibition of CYP3A4 in presence of BQ substrate; type: ADME
[7] = target: T1, Protein kinase C theta type; assay: Inhibition of PKCtheta in presence of 50 uM ATP
[8] = target: T1, Protein kinase C theta type; assay: Inhibition of PKCtheta in presence of 100 uM ATP

T1 sequence (Q04759 whole entry): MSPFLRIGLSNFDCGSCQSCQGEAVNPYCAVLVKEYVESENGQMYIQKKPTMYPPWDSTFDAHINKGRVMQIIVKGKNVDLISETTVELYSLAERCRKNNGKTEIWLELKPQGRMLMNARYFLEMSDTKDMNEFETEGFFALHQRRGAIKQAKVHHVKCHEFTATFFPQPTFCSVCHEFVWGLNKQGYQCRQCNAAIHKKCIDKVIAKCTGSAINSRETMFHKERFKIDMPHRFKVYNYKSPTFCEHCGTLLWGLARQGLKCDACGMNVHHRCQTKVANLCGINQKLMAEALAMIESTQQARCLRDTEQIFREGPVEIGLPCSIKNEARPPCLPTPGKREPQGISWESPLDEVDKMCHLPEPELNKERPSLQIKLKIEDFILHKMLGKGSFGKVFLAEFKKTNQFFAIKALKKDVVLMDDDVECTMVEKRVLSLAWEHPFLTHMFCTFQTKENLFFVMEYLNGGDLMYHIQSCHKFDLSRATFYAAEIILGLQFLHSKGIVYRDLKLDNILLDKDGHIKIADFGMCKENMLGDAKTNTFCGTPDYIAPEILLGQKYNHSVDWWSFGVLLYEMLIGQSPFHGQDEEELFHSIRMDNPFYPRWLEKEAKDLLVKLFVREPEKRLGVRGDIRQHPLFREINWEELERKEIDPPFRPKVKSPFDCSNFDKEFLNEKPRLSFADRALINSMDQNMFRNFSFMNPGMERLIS

Structure (SMILES) | IC50 [1] | other results
NCC1CCC(CNc2nc(Nc3cccc(Cl)c3)ncc2C(F)(F)F)CC1 (stereo unspecified) | 640 nM | 
CC(=O)NCC1CCC(CNc2nc(NCc3ccccc3Cl)ncc2[N+](=O)[O-])CC1 (stereo unspecified) | > 10000 nM | 
NCC1CCC(CNc2nc(NCc3ccc(F)cc3F)ncc2[N+](=O)[O-])CC1 (stereo unspecified) | 100 nM | 
NCC1CCC(CNc2nc(NCc3c(F)cccc3F)ncc2[N+](=O)[O-])CC1 (stereo unspecified) | 42 nM | 
NCC1CCC(CNc2nc(NCCc3ccc(F)cc3)ncc2[N+](=O)[O-])CC1 (stereo unspecified) | 77 nM | 
NCC1CCC(CNc2nc(NCc3ccc(F)cc3)ncc2[N+](=O)[O-])CC1 (stereo unspecified) | 210 nM | 
NCCCCCCCNc1nc(NCc2ccccc2Cl)ncc1[N+](=O)[O-] | 110 nM | 
NCc1cccc(CNc2nc(NCc3ccccc3Cl)ncc2[N+](=O)[O-])c1 | 200 nM | 
COc1cc(CNc2ncc([N+](=O)[O-])c(NCC3CCC(CN)CC3)n2)cc(OC)c1 (stereo unspecified) | 1500 nM | 
NCC1CCC(CNc2nc(NCc3cccc(Cl)c3Cl)ncc2[N+](=O)[O-])CC1 (stereo unspecified) | 8 nM | 
NCCCCCNc1nc(NCc2ccccc2Cl)ncc1[N+](=O)[O-] | 450 nM | 
CN(C)CC1CCC(CNc2nc(NCc3ccccc3Cl)ncc2[N+](=O)[O-])CC1 (stereo unspecified) | 54 nM | IC50 (T-cell): 190 nM; IC50 (Cytochrome P450 2C9): 8400 nM; IC50 (Cytochrome P450 2D6): 1700 nM; IC50 (Cytochrome P450 3A4 [2]): 1700 nM; half-life [3]: 40 min; Papp A→B [4]: 10.6 ×10⁻⁶ cm/s; Papp B→A [5]: 10.2 ×10⁻⁶ cm/s; IC50 (Cytochrome P450 3A4 [6]): 13000 nM
NCC1CCC(CNc2nc(NCc3cc(Cl)ccc3Cl)ncc2[N+](=O)[O-])CC1 (stereo unspecified) | 7 nM | 
O=[N+]([O-])c1cnc(NCc2ccccc2Cl)nc1NCC1CCCCC1 | > 10000 nM | 
NCc1ccc(CNc2nc(NCc3ccccc3Cl)ncc2[N+](=O)[O-])cc1 | 160 nM | 
NCC1CCCC(CNc2nc(NCc3ccccc3Cl)ncc2[N+](=O)[O-])C1 (stereo unspecified) | 3 nM | 
NCC1CCC(CNc2nc(NCc3cc(Cl)cc(Cl)c3)ncc2[N+](=O)[O-])CC1 (stereo unspecified) | 400 nM | 
NCC1CCC(CNc2nc(NCCc3cccc(F)c3)ncc2[N+](=O)[O-])CC1 (stereo unspecified) | 54 nM | 
NCC1CCC(CNc2nc(Nc3cc(Cl)cc(Cl)c3)ncc2[N+](=O)[O-])CC1 (stereo unspecified) | 680 nM | 
NCC1CCC(CNc2nc(NCc3cccc(F)c3F)ncc2[N+](=O)[O-])CC1 (stereo unspecified) | 22 nM | 
NCC1CCC(CNc2nc(Nc3cc(Cl)cc(Cl)c3)ncc2C(F)(F)F)CC1 (stereo unspecified) | 4200 nM | 
O=[N+]([O-])c1cnc(NCc2ccccc2Cl)nc1NCC1CCNCC1 | 90 nM | IC50 (T-cell): 720 nM; IC50 (Cytochrome P450 2C9): 17600 nM; IC50 (Cytochrome P450 2D6): > 30000 nM; IC50 (Cytochrome P450 3A4 [2]): 28000 nM; half-life [3]: 66 min; Papp A→B [4]: 8.1 ×10⁻⁶ cm/s; Papp B→A [5]: 10.6 ×10⁻⁶ cm/s; IC50 (Cytochrome P450 3A4 [6]): > 30000 nM
NCC1CCC(CNc2nc(NCc3cc(F)ccc3F)ncc2[N+](=O)[O-])CC1 (stereo unspecified) | 35 nM | 
NCCCNc1nc(NCc2ccccc2Cl)ncc1[N+](=O)[O-] | > 10000 nM | 
NCC1CCC(CNc2nc(NCc3ccc(Cl)cc3Cl)ncc2[N+](=O)[O-])CC1 (stereo unspecified) | 27 nM | 
Cc1ccc(C)c(CNc2ncc([N+](=O)[O-])c(NCC3CCC(CN)CC3)n2)c1 (stereo unspecified) | 910 nM | 
COc1ccc(CNc2ncc([N+](=O)[O-])c(NCC3CCC(CN)CC3)n2)cc1 (stereo unspecified) | 12000 nM | 

Second part, led by results:

IC50 [1] | Structure (SMILES) | other results
90 nM | NCC1CCC(CNc2nc(NCCCCc3ccccc3)ncc2[N+](=O)[O-])CC1 (stereo unspecified) | 
12 nM | NCC1CCC(CNc2nc(NCc3ccccc3C(F)(F)F)ncc2[N+](=O)[O-])CC1 (stereo unspecified) | 
15 nM | NCC1CCC(CNc2nc(NCc3ccccc3C(F)F)ncc2[N+](=O)[O-])CC1 (stereo unspecified) | 
85 nM | NCC1CCC(CNc2nc(NCc3cccc(Cl)c3)ncc2[N+](=O)[O-])CC1 (stereo unspecified) | 
48 nM | NCC1CCC(CNc2nc(NCc3ccccc3F)ncc2[N+](=O)[O-])CC1 (stereo unspecified) | 
13 nM | Cc1cccc(CNc2ncc([N+](=O)[O-])c(NCC3CCC(CN)CC3)n2)c1C (stereo unspecified) | 
2200 nM | NCC1CCC(CNc2nc(NC(=O)c3ccccc3Br)ncc2[N+](=O)[O-])CC1 (stereo unspecified) | 
18 nM | NCC1CCC(CNc2nc(NCc3ccccc3OC(F)(F)F)ncc2[N+](=O)[O-])CC1 (stereo unspecified) | 
210 nM | COc1cccc(CNc2ncc([N+](=O)[O-])c(NCC3CCC(CN)CC3)n2)c1 (stereo unspecified) | 
39 nM | NCC1CCC(CNc2nc(NCc3ccccc3-c3ccccc3)ncc2[N+](=O)[O-])CC1 (stereo unspecified) | 
500 nM | NCC1CCC(CNc2nc(NCc3ccccc3)ncc2[N+](=O)[O-])CC1 (stereo unspecified) | 
29 nM | NC[C@H]1CC[C@H](CNc2nc(NCc3ccccc3Cl)ncc2[N+](=O)[O-])CC1 | 
5 nM | NCC1CCC(CNc2nc(NCc3ccccc3Br)ncc2[N+](=O)[O-])CC1 (stereo unspecified) | 
94 nM | NCC1CCC(CNc2nc(NCCc3ccccc3)ncc2[N+](=O)[O-])CC1 (stereo unspecified) | 
170 nM | NCC1CCC(CNc2nc(NCc3ccc(Cl)cc3)ncc2[N+](=O)[O-])CC1 (stereo unspecified) | 
6 nM | NCC1CCC(CNc2nc(NCc3ccccc3SC(F)(F)F)ncc2[N+](=O)[O-])CC1 (stereo unspecified) | 
46 nM | Cc1c(Cl)cccc1CNc1ncc([N+](=O)[O-])c(NCC2CCC(CN)CC2)n1 (stereo unspecified) | 
5700 nM | C[C@@H](Nc1ncc([N+](=O)[O-])c(NCC2CCC(CN)CC2)n1)c1ccccc1 (stereo partly specified) | 

IC50 [1] | Structure (SMILES) | other results
18 nM | NC[C@H]1CC[C@@H](CNc2nc(NCc3ccccc3Cl)ncc2[N+](=O)[O-])CC1 | 
46 nM | NCC1CCC(CNc2nc(NCc3ccccc3Cl)ncc2[N+](=O)[O-])CC1 (stereo unspecified) | IC50 [7]: 290 nM; IC50 [8]: 630 nM; IC50 (T-cell): 84 nM; IC50 (Cytochrome P450 2C9): 1000 nM; IC50 (Cytochrome P450 2D6): 4300 nM; IC50 (Cytochrome P450 3A4 [2]): 700 nM; half-life [3]: 48 min; Papp A→B [4]: 4 ×10⁻⁶ cm/s; Papp B→A [5]: 6.9 ×10⁻⁶ cm/s; IC50 (Cytochrome P450 3A4 [6]): 1400 nM
130 nM | NCC1CCC(CNc2nc(NCCc3ccccc3F)ncc2[N+](=O)[O-])CC1 (stereo unspecified) | 
60 nM | NCC1CCC(CNc2nc(Nc3cccc(Cl)c3)ncc2[N+](=O)[O-])CC1 (stereo unspecified) | 
11 nM | NCC1CCC(CNc2nc(NCc3ccccc3[N+](=O)[O-])ncc2[N+](=O)[O-])CC1 (stereo unspecified) | 
3700 nM | C[C@H](Nc1ncc([N+](=O)[O-])c(NCC2CCC(CN)CC2)n1)c1ccccc1 (stereo partly specified) | 
270 nM | NCC1CCC(CNc2nc(NCCCc3ccccc3)ncc2[N+](=O)[O-])CC1 (stereo unspecified) | 
34 nM | Cc1ccccc1CNc1ncc([N+](=O)[O-])c(NCC2CCC(CN)CC2)n1 (stereo unspecified) | 
83 nM | NCC1CCC(CNc2nc(NCc3cccc(F)c3)ncc2[N+](=O)[O-])CC1 (stereo unspecified) | 
2500 nM | CC(C)(Nc1ncc([N+](=O)[O-])c(NCC2CCC(CN)CC2)n1)c1ccccc1 (stereo unspecified) | 
17 nM | COc1ccccc1CNc1ncc([N+](=O)[O-])c(NCC2CCC(CN)CC2)n1 (stereo unspecified) | 
31 nM | NCC1CCC(CNc2nc(NC3Cc4ccccc4C3)ncc2[N+](=O)[O-])CC1 (stereo unspecified) | 
39 nM | Cc1cccc(CNc2ncc([N+](=O)[O-])c(NCC3CCC(CN)CC3)n2)c1 (stereo unspecified) | 
460 nM | NCC1CCC(CNc2nc(N[C@@H]3CCc4ccccc43)ncc2[N+](=O)[O-])CC1 (stereo partly specified) | 
5 nM | CSc1ccccc1CNc1ncc([N+](=O)[O-])c(NCC2CCC(CN)CC2)n1 (stereo unspecified) | IC50 (T-cell): 140 nM; IC50 (Cytochrome P450 2C9): 1400 nM; IC50 (Cytochrome P450 2D6): 4700 nM; IC50 (Cytochrome P450 3A4 [2]): 6900 nM; half-life [3]: 65 min; Papp A→B [4]: 1.6 ×10⁻⁶ cm/s; Papp B→A [5]: 1.9 ×10⁻⁶ cm/s; IC50 (Cytochrome P450 3A4 [6]): > 30000 nM
180 nM | Cc1ccccc1CCNc1ncc([N+](=O)[O-])c(NCC2CCC(CN)CC2)n1 (stereo unspecified) | 
4400 nM | NCC1CCC(CNc2nc(N[C@H]3CCc4ccccc43)ncc2[N+](=O)[O-])CC1 (stereo partly specified) | 
